Measured values from the array DNA melting data of Ke et al. (doi:10.1101/2024.01.08.574731).

How the values were obtained:
[1] = melting temperature; fluorescence melt of hairpins on a sequencing array, two-state fit, raised by 9.35 °C to match UV melts; conditions: sodium 0.088 M
Procedure, shortened: (§1)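 Melting temperature and folding enthalpy were derived from bootstrapped two-state fits. The fitted temperatures were raised by 9.35 °C to agree with UV melts, and four replicates were combined by inverse variance. The underlying data were Cy3 fluorescence images of library hairpins, with annealed Cy3 and quencher oligos, on a sequenced MiSeq flow cell in 50 mM Na-HEPES pH 8.0, 25 mM NaCl, taken in 2.5 °C steps up to 60 °C, normalised to pre-quench Cy3 and to control constructs.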

[2] = folding enthalpy; higher = less favourable; fluorescence melt of hairpins on a sequencing array, two-state fit; conditions: sodium 0.088 M
Procedure, shortened: as §1

| Sequence | Tm [1] | folding enthalpy [2] |
| --- | --- | --- |
| GTGTGAGGAAACTCACGC (.(((((....))))).) | 53.3 °C | -35.9 kcal/mol |
| GACGTTGGAAACAACATC ((.((((....)))).)) | 32.4 °C | -16.8 kcal/mol |
| GGGCTCCCGAAAGGGCCC (((..(((....)))))) | 56 °C | -29.5 kcal/mol |
| GCCCAGGCGAAAGCCGGC (((..(((....)))))) | 62 °C | -10.1 kcal/mol |
| GGAGTGGGAAACCGTTCC (((..((....))..))) | 32.3 °C | -17.8 kcal/mol |
| CGGCCCGGAAACGGACCG (((.(((....))).))) | 57.6 °C | -37.7 kcal/mol |
| GCGTACGAAAGTATCCGC ((((((....)))..))) | 38.6 °C | -23.5 kcal/mol |
| GATCGCCTGTGCGATC ((((((....)))))) | 66.8 °C | -36.7 kcal/mol |
| AAACAGAAATGTTT (((((....))))) | 25.3 °C | -11.4 kcal/mol |
| GCTTCCGAAAGGAAGAGC ((((((....)))..))) | 55 °C | -13 kcal/mol |
| CGCTCTCGGAAACGAGCG (((..(((....)))))) | 46 °C | -17.5 kcal/mol |
| GGGAGGCCGAAAGGCCCC (((..(((....)))))) | 56.6 °C | -9.7 kcal/mol |
| GCATTCGAAAGAATATGC ((((((....)))..))) | 36.1 °C | -24.8 kcal/mol |
| GCTGACGGAAACGTCGGC ((.((((....)))).)) | 63.3 °C | -48.3 kcal/mol |
| GTTGCCGAAAGGCGAAAC ((((((....)))..))) | 33.2 °C | -9.33 kcal/mol |
| CGAGTCGGAAACGATCG (((.(((....)))))) | 40.8 °C | -27.4 kcal/mol |
| GTAAGTGAAAACTTAC ((((((....)))))) | 48.7 °C | -27.4 kcal/mol |
| GAAGCTGGAAACAGCCTC ((.((((....)))).)) | 32.6 °C | -13.8 kcal/mol |
| GGTGTCGGAAACGATGCC ((..(((....)))..)) | 49.4 °C | -26.7 kcal/mol |

| Sequence | Tm [1] | folding enthalpy [2] |
| --- | --- | --- |
| GATCAACAATTGATC ((((((...)))))) | 33.4 °C | -21.6 kcal/mol |
| GTCATGCGAAAGCAGAC (((.(((....)))))) | 49.8 °C | -22.4 kcal/mol |
| GACGGACGAAAGTCTGTC (((.(((....))).))) | 60.5 °C | -35.3 kcal/mol |
| GAATGGCGAAAGCCCTTC (((.(((....))).))) | 38.4 °C | -20 kcal/mol |
| GATCTACGTTAGATC ((((((...)))))) | 38.3 °C | -24.8 kcal/mol |
| GATCGAGGTTCGATC ((((((...)))))) | 51.6 °C | -38.6 kcal/mol |
| GATCCGTCAACGGATC ((((((....)))))) | 62 °C | -35.9 kcal/mol |
| GATCAGCACGCTGATC ((((((....)))))) | 62.3 °C | -42.1 kcal/mol |
| GCCCGTTCGAAAGAAGGC (((..(((....)))))) | 33.1 °C | -12.3 kcal/mol |
| GATCCACAATTGGATC ((((((....)))))) | 47.5 °C | -32.4 kcal/mol |
| GAATCACGAAAGTGCTTC (((.(((....))).))) | 38.5 °C | -20.8 kcal/mol |
| GCATTCACGAAAGTGTGC (((..(((....)))))) | 37.6 °C | -18.2 kcal/mol |
| CGCGGACGACTCCGCG ((((((....)))))) | 63.5 °C | -40.8 kcal/mol |
| GACAACGAAAGTTACGTC ((((((....)))..))) | 30.6 °C | -12.5 kcal/mol |
| GGAATCGAAAGATTCC ((((((....)))))) | 64.3 °C | -32.3 kcal/mol |
| GACCTTGGAAACGAGGTC (((((.(....).))))) | 50.9 °C | -38.9 kcal/mol |
| GCTATGCGAAAGCGTAGC ((((.((....)).)))) | 65.7 °C | -34.5 kcal/mol |
| GTATCCGAAAGGATAC ((((((....)))))) | 65.8 °C | -35.1 kcal/mol |
| GACCTAGAAATAGGTC ((((((....)))))) | 51.3 °C | -35.6 kcal/mol |
